Data set [1] deals with T1, 6-phosphofructo-2-kinase/fructose-2,6-bisphosphatase 3 (Homo sapiens, UniProt Q16875). The data set is described as follows: Inhibition of PFKFB3-mediated glycolysis in human MDA-MB-231 cells assessed as extracellular acidification rate at 10 uM after 60 mins. Type of data set: cell-based. The method in brief:
(§1)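 MDA-MB-231 cells were seeded at 15,000/well for 24 h, then switched to assay medium in an XF24 analyzer. After 2 baseline readings, compound (10 µM) was injected and ECAR tracked for 2 h. 2-Deoxyglucose (100 mM) was then injected as positive control and ECAR followed 32 min more. ECAR was expressed as % of baseline, with protein measured by BCA after RIPA lysis; n = 3.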

Data set [2] has as its target T1, 6-phosphofructo-2-kinase/fructose-2,6-bisphosphatase 3. The data set is described as follows: Inhibition of human recombinant GST-tagged PFKFB3 expressed in Escherichia coli BL21(DE3) using fructose 6-phosphate as substrate preincubated for 30 mins before substrate addition measured after 60 mins by kinase-glo assay. The method in brief: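 GST-tagged human PFKFB3 was purified on glutathione sepharose. The compound was preincubated with enzyme for 30 min at 30 °C in 40 mM Tris pH 7.5, 20 mM MgCl2, 0.1 mg/mL BSA. ATP and F6P were then added in buffer containing 25 µM ATP and 1.25 mM F6P, for 60 min at 30 °C. Remaining ATP was read by Kinase-Glo luminescence. IC50 came from nonlinear regression, mean ± SD of ≥3 independent experiments.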
(Kinase-Glo reads ATP consumption through a luciferase reaction.)

Data set [3] has the same target. The settings on record: 250 uM.
For data set [4] the target is unchanged. The data set is described as follows: Inhibition of PFKFB3 in human HeLa cells assessed as reduction of fructose 2,6-bisphosphate level at IC50 after 8 hrs. Type of data set: cell-based.
The target is the same in data set [5]. In words: Inhibition of PFKFB3 in human HeLa cells assessed as reduction of lactate secretion at IC50 after 8 hrs. The data set is classed as cell-based.
The nature of data set [6]: Solubility of the compound. The data set is classed as physicochemical.
For data set [7], the target named is T1, 6-phosphofructo-2-kinase/fructose-2,6-bisphosphatase 3. The data set is described as follows: Inhibition of PFKFB3 (unknown origin).
The target is the same in data set [8]. In words: Inhibition of PFKFB3-mediated glycolysis in human MDA-MB-231 cells assessed as extracellular acidification rate at 10 uM after 2 hrs. Type of data set: cell-based. The method in brief:
as §1

Calls of active or inactive are those of the source. The rule behind the calls is not given here.

T1 sequence (Q16875 whole entry): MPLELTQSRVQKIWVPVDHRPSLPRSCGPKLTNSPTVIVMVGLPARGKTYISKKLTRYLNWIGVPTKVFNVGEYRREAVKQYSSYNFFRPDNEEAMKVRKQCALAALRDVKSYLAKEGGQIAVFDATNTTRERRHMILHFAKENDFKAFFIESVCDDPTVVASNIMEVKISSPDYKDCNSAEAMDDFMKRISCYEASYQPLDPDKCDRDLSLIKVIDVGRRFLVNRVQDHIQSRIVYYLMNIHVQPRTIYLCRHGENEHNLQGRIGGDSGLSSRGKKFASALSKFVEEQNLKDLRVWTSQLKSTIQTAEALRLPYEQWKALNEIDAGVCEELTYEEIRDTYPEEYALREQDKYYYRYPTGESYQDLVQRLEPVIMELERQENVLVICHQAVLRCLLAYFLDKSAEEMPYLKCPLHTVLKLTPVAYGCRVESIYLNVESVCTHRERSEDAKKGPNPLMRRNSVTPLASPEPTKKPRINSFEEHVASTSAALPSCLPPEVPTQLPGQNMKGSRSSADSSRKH

`CC(=O)c1nnn(-c2cnn(-c3ccc(Cl)cc3)c(=O)c2Br)c1C`: the inhibition in data set [1] stood at 30%. The IC50 in data set [2] was 7 µM.
For `CC(=O)c1nnn(-c2cnn(-c3ccccc3)c(=O)c2I)c1C`, the IC50 in data set [2] worked out at 13 µM.
As to `N#Cc1cccc2c1CCN(c1cnn(-c3ccccc3)c(=O)c1Br)C2`, the IC50 in data set [2] is more than 500 µM.
Turning to `CCOc1c(-n2nnc(C(C)=O)c2C)cnn(-c2ccccc2)c1=O`, the IC50 in data set [2] was more than 1000 µM.
Still for that read-out and setting: in the case of `CC(=O)c1nnn(-c2cnn(Cc3ccccc3)c(=O)c2)c1C` it was more than 10000 µM.
With `O=C(/C=C/c1ccc2ccccc2n1)c1ccncc1`, the inhibition in data set [3] came out at 26%. Also, in data set [2], the IC50 is more than 1000 µM.
With `CCOC(=O)c1cn(-c2cnn(-c3ccccc3)c(=O)c2N2CC3(COC3)C2)nn1`, the IC50 in data set [2] came to 55 µM.
On the same count and under the same terms, in the case of `CC(=O)c1nnn(-c2cnn(Cc3ccc(I)cc3)c(=O)c2Br)c1C` it was 8.7 µM.
For `CC(=O)c1nnn(-c2cnn(-c3ccc(OC(F)(F)F)cc3)c(=O)c2Br)c1C`, the inhibition in data set [1] was 30%. Besides, the IC50 in data set [2] amounted to 9.1 µM.
Turning to `CC(=O)c1nnn(-c2cnn(-c3cncnc3)c(=O)c2Br)c1C`, in data set [1], the inhibition amounted to 30%. In addition, the IC50 in data set [2] came to 9.6 µM.
On to `CC(=O)c1nnn(-c2cnn(-c3ccccc3)c(=O)c2Cl)c1C`, for which the IC50 in data set [2] is 26 µM.
Take `O=c1c(Br)c(NCC2CCCO2)cnn1-c1ccccc1` (stereo unspecified): the IC50 in data set [2] is more than 1000 µM.
On the same count and under the same terms, as for `CC(=O)c1nnn(-c2cnn(-c3ccc(C#N)cc3)c(=O)c2Br)c1C`, the figure is 8.4 µM.
Take `O=c1c(-c2ccc(O)cc2)coc2c(O)c(O)ccc12`: the inhibition was 40% in data set [4] and more than 30% in data set [5].
On to `CC(=O)c1nnn(-c2cnn(CCCc3ccccc3)c(=O)c2Br)c1C`, for which the inhibition in data set [1] was 30%. Besides, the IC50 in data set [2] is 11 µM.
Regarding `O=C(c1ccncc1)c1cc2c(ccc3ccccc32)[nH]1`, the solubility entry in data set [6] is listed as “Insoluble”. The IC50 in data set [7] is more than 1000 µM.
Take `NC(=O)CNc1cnn(-c2ccccc2)c(=O)c1Br`: in data set [2], the IC50 was more than 1000 µM.
On to `O=c1c(Br)c(N2CC3(COC3)C2)cnn1-c1ccccc1`, for which the IC50 in data set [2] was more than 1000 µM.
As to `CC(=O)c1nnn(-c2cnn(Cc3ccc(NCCN(C)C)cc3)c(=O)c2Br)c1C`, the IC50 in data set [2] is more than 500 µM.
Still for that read-out and setting: as for `CC(=O)c1nnn(-c2cnn(CCc3ccccc3)c(=O)c2Br)c1C`, the figure is 2.6 µM.
As to `CC(=O)c1nnn(-c2cnn(-c3ccccc3)c(=O)c2Br)c1C`, the inhibition result in data set [8] was “inactive”. Also, the IC50 in data set [2] amounted to 7.4 µM.
Turning to `O=C(O)c1ccc(NS(=O)(=O)c2cccc3ccccc23)cc1O`, the IC50 in data set [7] and in data set [2] was 27 µM throughout.
`O=C(/C=C/c1cccnc1)c1ccncc1`: in data set [8], the inhibition entry was “inactive”. The molecule further gave an IC50 in data set [7] of 25 µM.
As for `CC(=O)c1nnn(-c2cnn(-c3ccccc3)c(=O)c2C(C)C)c1C`, the 50% inhibitory concentration (IC50) in data set [2] was more than 500 µM.
The same measure, in the same setting: in the case of `O=c1c(Br)c(N2CCOCC2)cnn1-c1ccccc1` it was more than 1000 µM.
On to `CC(=O)c1nnn(-c2cnn(Cc3ccccc3)c(=O)c2Br)c1C`, for which the IC50 in data set [2] worked out at 3.4 µM.

For orientation: inhibition means the share of the control response that was lost under treatment. For orientation: IC50 means the concentration needed to halve the response being measured.

(Values after ChEMBL document CHEMBL3102712, “Targeting the Warburg Effect in cancer; relationships for 2-arylpyridazinones as inhibitors of the key glycolytic enzyme 6-phosphofructo-2-kinase/2,6-bisphosphatase 3 (PFKFB3)” (Bioorg Med Chem, 2014).)
